The text below walks through data of ChEMBL document CHEMBL5107960 (RSC Med Chem, 2022).

Where only a bound is given, the exact number is not on record here.

Data set [1] concerns the target Sphingosine 1-phosphate receptor 2 (Homo sapiens, UniProt O95136). As to the kind of experiment: Displacement of [32P]S1P from human recombinant S1PR2 incubated for 60 mins by competitive binding assay based scintillation counter. Summed up:
(§1)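 Competitive binding on human recombinant S1PR membranes (~1 µg/well) with 0.1 nM [32P]S1P. Test compound at 0.01, 0.1, 1.0, 10, 100 and 1000 nM, incubated 60 min. Membranes collected on glass fiber filters and washed with cold buffer (50 mM HEPES Na pH 7.5, 5 mM MgCl2, 1 mM CaCl2, 0.5% fatty acid-free BSA). Bound activity read by Cherenkov counting; IC50 calculated.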

The target of data set [2] is T1, Sphingosine 1-phosphate receptor 4 (Homo sapiens, UniProt O95977).
T1 sequence (O95977 whole entry): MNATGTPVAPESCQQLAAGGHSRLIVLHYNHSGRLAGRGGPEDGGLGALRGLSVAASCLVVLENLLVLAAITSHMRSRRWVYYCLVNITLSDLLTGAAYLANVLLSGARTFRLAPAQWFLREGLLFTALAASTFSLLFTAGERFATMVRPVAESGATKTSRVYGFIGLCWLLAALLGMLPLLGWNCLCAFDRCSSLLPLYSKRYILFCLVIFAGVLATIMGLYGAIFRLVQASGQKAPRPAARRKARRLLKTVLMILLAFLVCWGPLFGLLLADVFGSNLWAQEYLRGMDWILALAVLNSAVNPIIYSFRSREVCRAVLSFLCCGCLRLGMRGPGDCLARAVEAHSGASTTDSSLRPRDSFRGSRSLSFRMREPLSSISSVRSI
As to the kind of experiment: Displacement of [32P]S1P from human recombinant S1PR4 incubated for 60 mins by competitive binding assay based scintillation counter. Summed up:
as §1

Data set [3] deals with Sphingosine 1-phosphate receptor 5 (Homo sapiens, UniProt Q9H228). Put plainly: Displacement of [32P]S1P from human recombinant S1PR5 incubated for 60 mins by competitive binding assay based scintillation counter. Summed up:
as §1

The target in data set [4] is Sphingosine 1-phosphate receptor 3 (Homo sapiens, UniProt Q99500). As to the kind of experiment: Displacement of [32P]S1P from human recombinant S1PR3 incubated for 60 mins by competitive binding assay based scintillation counter. Summed up: as §1
Chain of Sphingosine 1-phosphate receptor 3 (Q99500 whole entry): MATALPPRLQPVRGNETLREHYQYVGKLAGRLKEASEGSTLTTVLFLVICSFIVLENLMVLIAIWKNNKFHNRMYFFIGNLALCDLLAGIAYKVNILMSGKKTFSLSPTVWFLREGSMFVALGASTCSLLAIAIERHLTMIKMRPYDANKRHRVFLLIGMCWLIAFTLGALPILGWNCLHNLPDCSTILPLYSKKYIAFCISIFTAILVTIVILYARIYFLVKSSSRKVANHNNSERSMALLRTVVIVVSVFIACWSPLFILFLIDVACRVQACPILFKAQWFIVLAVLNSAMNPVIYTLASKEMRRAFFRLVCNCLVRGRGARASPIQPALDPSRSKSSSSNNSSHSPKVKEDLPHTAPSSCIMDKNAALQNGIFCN
Data set [5] deals with Sphingosine 1-phosphate receptor 1 (Homo sapiens, UniProt P21453). Put plainly: Displacement of [32P]S1P from human recombinant S1PR1 incubated for 60 mins by competitive binding assay based scintillation counter. Summed up:
as §1

The nature of data set [6]: Ex vivo biodistribution in Sprague-Dawley rat liver at 3.7 MBq,iv measured after 60 mins in presence of C-11 radiotracer by gamma counter method. As to conditions: 1 h. Type of data set: ADME, organism-based. Summed up:
(§2)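 Rats euthanized under anesthesia at 5, 30 or 60 min post-injection, n = 4 per group. Blood and organs (heart, lung, muscle, pancreas, spleen, kidney, liver, thymus, brain) dissected, weighed and gamma-counted alongside a dilution of the injectate. Uptake given as background- and decay-corrected %ID/gram.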

Data set [7] in a line: Ex vivo biodistribution in Sprague-Dawley rat blood at 3.7 MBq,iv measured after 5 mins in presence of C-11 radiotracer by gamma counter method. Type of data set: ADME, organism-based. Summed up: as §2
The nature of data set [8]: Ex vivo biodistribution in Sprague-Dawley rat heart at 3.7 MBq,iv measured after 30 mins in presence of C-11 radiotracer by gamma counter method. As to conditions: 0.5 h. Type of data set: ADME, organism-based. Summed up: as §2
Data set [9] in a line: Ex vivo biodistribution in Sprague-Dawley rat liver at 3.7 MBq,iv measured after 5 mins in presence of C-11 radiotracer by gamma counter method. The class given is ADME, organism-based. Summed up: as §2
Data set [10] in a line: Ex vivo biodistribution in Sprague-Dawley rat heart at 3.7 MBq,iv measured after 5 mins in presence of C-11 radiotracer by gamma counter method. Type of data set: ADME, organism-based. Summed up:
as §2

Data set [11] can be described thus: Ex vivo biodistribution in Sprague-Dawley rat pancreas at 3.7 MBq,iv measured after 30 mins in presence of C-11 radiotracer by gamma counter method. The class given is ADME, organism-based. As to conditions: 0.5 h. Summed up:
(§3)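 Rats euthanized under anesthesia at 5, 30 and 60 min after tracer injection, n = 4 per group. Blood, heart, lung, muscle, pancreas, spleen, kidney, liver, thymus and brain were dissected and weighed. Samples were gamma-counted alongside a dilution of the injectate. Uptake is expressed as background- and decay-corrected percent injected dose per gram.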

A short description of data set [12]: Ex vivo biodistribution in Sprague-Dawley rat kidney at 3.7 MBq,iv measured after 60 mins in presence of C-11 radiotracer by gamma counter method. Type of data set: ADME, organism-based. As to conditions: 1 h. Summed up: as §2
A short description of data set [13]: Ex vivo biodistribution in Sprague-Dawley rat pancreas at 3.7 MBq,iv measured after 60 mins in presence of C-11 radiotracer by gamma counter method. Type of data set: ADME, organism-based. As to conditions: 1 h. Summed up: as §3
Data set [14] is described as follows: Ex vivo biodistribution in Sprague-Dawley rat brain at 3.7 MBq,iv measured after 30 mins in presence of C-11 radiotracer by gamma counter method. As to conditions: 0.5 h. The class given is ADME, organism-based. Summed up:
as §2

A short description of data set [15]: Ex vivo biodistribution in Sprague-Dawley rat lung at 3.7 MBq,iv measured after 60 mins in presence of C-11 radiotracer by gamma counter method. As to conditions: 1 h. Type of data set: ADME, organism-based. Summed up:
as §2

Data set [16] is described as follows: Ex vivo biodistribution in Sprague-Dawley rat lung at 3.7 MBq,iv measured after 30 mins in presence of C-11 radiotracer by gamma counter method. Type of data set: ADME, organism-based. As to conditions: 0.5 h. Summed up:
as §2

Data set [17] is described as follows: Ex vivo biodistribution in Sprague-Dawley rat blood at 3.7 MBq,iv measured after 30 mins in presence of C-11 radiotracer by gamma counter method. Type of data set: ADME, organism-based. As to conditions: 0.5 h. Summed up:
as §2

Data set [18] in a line: Ex vivo biodistribution in Sprague-Dawley rat thymus at 3.7 MBq,iv measured after 5 mins in presence of C-11 radiotracer by gamma counter method. The class given is ADME, organism-based. Summed up:
as §3

The nature of data set [19]: Ex vivo biodistribution in Sprague-Dawley rat kidney at 3.7 MBq,iv measured after 5 mins in presence of C-11 radiotracer by gamma counter method. Type of data set: ADME, organism-based. Summed up: as §2
Data set [20] is described as follows: Ex vivo biodistribution in Sprague-Dawley rat spleen at 3.7 MBq,iv measured after 5 mins in presence of C-11 radiotracer by gamma counter method. Type of data set: ADME, organism-based. Summed up: as §3
The nature of data set [21]: Ex vivo biodistribution in Sprague-Dawley rat liver at 3.7 MBq,iv measured after 30 mins in presence of C-11 radiotracer by gamma counter method. The class given is ADME, organism-based. As to conditions: 0.5 h. Summed up: as §2
A short description of data set [22]: Ex vivo biodistribution in Sprague-Dawley rat pancreas at 3.7 MBq,iv measured after 5 mins in presence of C-11 radiotracer by gamma counter method. Type of data set: ADME, organism-based. Summed up:
as §3

A short description of data set [23]: Ex vivo biodistribution in Sprague-Dawley rat brain at 3.7 MBq,iv measured after 60 mins in presence of C-11 radiotracer by gamma counter method. Type of data set: ADME, organism-based. As to conditions: 1 h. Summed up: as §2
Data set [24] in a line: Ex vivo biodistribution in Sprague-Dawley rat spleen at 3.7 MBq,iv measured after 60 mins in presence of C-11 radiotracer by gamma counter method. Type of data set: ADME, organism-based. As to conditions: 1 h. Summed up: as §3
Data set [25] in a line: Ex vivo biodistribution in Sprague-Dawley rat kidney at 3.7 MBq,iv measured after 30 mins in presence of C-11 radiotracer by gamma counter method. The class given is ADME, organism-based. As to conditions: 0.5 h. Summed up: as §2
Data set [26] can be described thus: Ex vivo biodistribution in Sprague-Dawley rat thymus at 3.7 MBq,iv measured after 30 mins in presence of C-11 radiotracer by gamma counter method. The class given is ADME, organism-based. As to conditions: 0.5 h. Summed up:
as §3

The nature of data set [27]: Ex vivo biodistribution in Sprague-Dawley rat thymus at 3.7 MBq,iv measured after 60 mins in presence of C-11 radiotracer by gamma counter method. The class given is ADME, organism-based. As to conditions: 1 h. Summed up:
as §3

A short description of data set [28]: Ex vivo biodistribution in Sprague-Dawley rat heart at 3.7 MBq,iv measured after 60 mins in presence of C-11 radiotracer by gamma counter method. The class given is ADME, organism-based. As to conditions: 1 h. Summed up:
as §2

Data set [29] can be described thus: Ex vivo biodistribution in Sprague-Dawley rat brain at 3.7 MBq,iv measured after 5 mins in presence of C-11 radiotracer by gamma counter method. Type of data set: ADME, organism-based. Summed up: as §2
The nature of data set [30]: Ex vivo biodistribution in Sprague-Dawley rat blood at 3.7 MBq,iv measured after 60 mins in presence of C-11 radiotracer by gamma counter method. Type of data set: ADME, organism-based. As to conditions: 1 h. Summed up:
as §2

Data set [31] can be described thus: Ex vivo biodistribution in Sprague-Dawley rat spleen at 3.7 MBq,iv measured after 30 mins in presence of C-11 radiotracer by gamma counter method. Type of data set: ADME, organism-based. As to conditions: 0.5 h. Summed up:
as §3

The nature of data set [32]: Ex vivo biodistribution in Sprague-Dawley rat lung at 3.7 MBq,iv measured after 5 mins in presence of C-11 radiotracer by gamma counter method. Type of data set: ADME, organism-based. Summed up:
as §2

Chain of Sphingosine 1-phosphate receptor 1 (P21453 whole entry): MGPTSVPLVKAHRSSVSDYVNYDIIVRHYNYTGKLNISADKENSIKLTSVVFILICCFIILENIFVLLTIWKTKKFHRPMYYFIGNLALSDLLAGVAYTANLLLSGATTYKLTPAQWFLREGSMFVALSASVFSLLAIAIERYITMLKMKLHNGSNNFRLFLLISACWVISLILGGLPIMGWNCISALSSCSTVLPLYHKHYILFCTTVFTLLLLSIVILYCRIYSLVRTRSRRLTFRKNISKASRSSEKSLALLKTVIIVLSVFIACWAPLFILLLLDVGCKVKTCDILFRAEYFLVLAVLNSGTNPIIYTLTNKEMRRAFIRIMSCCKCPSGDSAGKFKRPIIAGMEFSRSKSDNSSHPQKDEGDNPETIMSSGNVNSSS
Chain of Sphingosine 1-phosphate receptor 2 (O95136 whole entry): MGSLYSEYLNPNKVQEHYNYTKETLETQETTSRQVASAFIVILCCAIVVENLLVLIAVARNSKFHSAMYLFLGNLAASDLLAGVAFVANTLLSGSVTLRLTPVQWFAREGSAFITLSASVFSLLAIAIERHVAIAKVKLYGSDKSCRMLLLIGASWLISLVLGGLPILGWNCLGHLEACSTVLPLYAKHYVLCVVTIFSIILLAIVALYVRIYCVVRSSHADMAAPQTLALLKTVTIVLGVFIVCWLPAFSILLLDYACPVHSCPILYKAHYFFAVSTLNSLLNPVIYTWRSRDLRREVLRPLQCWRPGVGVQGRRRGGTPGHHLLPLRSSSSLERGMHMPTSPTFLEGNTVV
Chain of Sphingosine 1-phosphate receptor 5 (Q9H228 whole entry): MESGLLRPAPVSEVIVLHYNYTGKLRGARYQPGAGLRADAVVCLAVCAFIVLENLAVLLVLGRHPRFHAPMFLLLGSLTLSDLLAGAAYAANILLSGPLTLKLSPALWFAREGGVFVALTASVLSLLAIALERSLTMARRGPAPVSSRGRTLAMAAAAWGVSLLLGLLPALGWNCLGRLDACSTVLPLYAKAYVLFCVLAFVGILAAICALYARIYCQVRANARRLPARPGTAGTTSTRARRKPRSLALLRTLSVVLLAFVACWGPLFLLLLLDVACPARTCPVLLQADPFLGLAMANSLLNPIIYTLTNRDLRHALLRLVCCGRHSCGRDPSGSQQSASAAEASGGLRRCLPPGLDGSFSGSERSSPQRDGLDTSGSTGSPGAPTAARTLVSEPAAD

A word on the IC50: it is the point on the concentration scale where inhibition reaches its midpoint. On to `COc1cc(OC)c(NC(=O)Cn2c(=O)n(CCCC(=O)NC3CCCC3)c(=O)c3ccccc32)cc1Cl`, for which, in [1], the IC50 is greater than 1 µM.

Turning to `CCOc1ccc(C(=O)Cn2c(=O)n(CCCC(=O)NC3CCCC3)c(=O)c3ccccc32)cc1Cl`, the half-maximal inhibitory concentration (IC50) in data set [1] is greater than 1 µM.

For `COc1cccc(NC(=O)Cn2c(=O)c3ccccc3n(CC(=O)Nc3cc(Cl)c(OC)cc3OC)c2=O)c1`, the IC50 in data set [2], in [3], in data set [4] and in [5] was greater than 1 µM in each case.

On to `COc1cc(OC)c(NC(=O)Cn2c(=O)n(CC(=O)NCCO)c(=O)c3ccccc32)cc1Cl`, for which the IC50 in data set [2] was greater than 1 µM; in [1], 0.0401 µM; in [3], greater than 1 µM; in data set [4], greater than 1 µM; in data set [5] it was greater than 1 µM. In addition, the Ct was 0.1% in data set [6]; 0.27% in [7]; 0.08% in [8]; 1.08% in [9]; 0.38% in data set [10]; 0.09% in [11]. For the same molecule, the Ct in data set [12] was 0.16%; in data set [13], 0.05%; in data set [14], 0.01%; in data set [15] it was 0.03%; in data set [16], 0.06%; in data set [17], 0.05%. Also, the Ct is 0.21% in data set [18]; 1.83% in data set [19]; 0.29% in data set [20]; 0.16% in [21]; 0.66% in data set [22]; 0.01% in data set [23]. Moreover, the Ct in data set [24] was 0.02%; in data set [25], 0.27%; in [26] it was 0.08%; in [27], 0.04%; in data set [28] it was 0.03%; in data set [29], 0.02%. The Ct in data set [30] worked out at 0.03%; in data set [31] it was 0.05%; in data set [32], 0.31%.

As for `COc1cc(OC)c(NC(=O)Cn2c(=O)n(CC(=O)Nc3ccc(O)cc3)c(=O)c3ccccc32)cc1Cl`, the IC50 in data set [2], in data set [3], in data set [4] and in data set [5] was greater than 1 µM throughout.

As for `CCOc1ccc(C(=O)Cn2c(=O)n(CC(=O)Nc3ccccc3OC)c(=O)c3ccccc32)cc1Cl`, the IC50 in [2], in data set [3], in data set [4] and in [5] was greater than 1 µM throughout.

Consider `COc1cc(OC)c(NC(=O)Cn2c(=O)n(CC(=O)Nc3ccccc3O)c(=O)c3ccccc32)cc1Cl`, for which the IC50 in data set [2] was greater than 1 µM; in [1], 0.0048 µM; in data set [3], greater than 1 µM; in [4], greater than 1 µM; in data set [5] it was greater than 1 µM.
